Experiments:
MS2 coat protein [1] = assay: apparent Kd, MS2 coat protein; higher = weaker binding; RNA-MaP array
Outline: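 Designed RNAs were transcribed in place on an Illumina sequencing chip from sequenced DNA templates. At room temperature and with or without input ligand, they were incubated with fluorescently labeled MS2 coat protein from 1.5 nM to 3 μM, for 0.8–1.5 h at the lowest and 10–20 min at the highest concentrations. Apparent Kd is the median of the binding-curve fits made per cluster, with designs measured on fewer than 10 clusters excluded.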

MS2 coat protein [2] = assay: apparent Kd, MS2 coat protein; higher = weaker binding; RNA-MaP array; FMN 200 µM where present
Outline: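 Apparent Kd: the median of filtered binding-curve fits from single clusters. Designs were transcribed on Illumina sequencing-chip clusters by stalled E. coli RNA polymerase and titrated with SNAP-549-labelled MS2 coat protein from 0.7 or 1.5 nM, doubling to 3 µM, in 100 mM Tris-HCl pH 7.5, 80 mM KCl, 4 mM MgCl2, BSA, DTT, yeast tRNA and Tween-20. Each series ran without and then with constant ligand, and green signal was normalised to red-channel RNA signal and control-cluster median Fmax.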

[3] = designed as: ON switch for theophylline, no ligand
[4] = ligand present: theophylline, designed as: ON switch for theophylline
[5] = designed as: ON switch for flavin mononucleotide, no ligand
[6] = ligand present: flavin mononucleotide, designed as: ON switch for flavin mononucleotide
[7] = designed as: OFF switch for flavin mononucleotide, no ligand
[8] = ligand present: flavin mononucleotide, designed as: OFF switch for flavin mononucleotide

Sequence | apparent Kd (MS2 coat protein [1]; [5]) [nM] | apparent Kd (MS2 coat protein [1]; [6]) [nM] | apparent Kd (MS2 coat protein [1]; [7]) [nM] | apparent Kd (MS2 coat protein [1]; [8]) [nM] | other results
AAAAGACAUGAGGAUCACCCAUGUAGAGAUACCAGAUGCAUGGACAUCCCUUGGCAGCUCGUCACUUUCUAUAUUUUCCAGACGC | – | – | – | – | apparent Kd (MS2 coat protein [1]; [3]): 46.9 nM; apparent Kd (MS2 coat protein [1]; [4]): 21.9 nM
AAACACUCAUAAGGAUAUGCAGCGCUUAGACAUGAGGAUCACCCAUGUGAUGCAGGGAAGUCCCGGCAGAAGGUAAGUAAGUAC | 14.4 | 13 | – | – | –
AAACCAUCAAACACAUGAGGAUCACCCAUGUCUAAAGAAAUGUAGGAUAUGUAAUACCUAGUCAAACAGAAGGACAUUCAAGAU | 9.39 | 8.35 | – | – | –
AAAUAAAUAGCAGGAUAUGGGAAACAUGAGGAUCACCCAUGUCAUAAAUAGCGAAAAUAACACAUCCAGAAGGGCAAGAAUCAA | 412 | 137 | – | – | –
AACAUGGAUCAAGGAUAUGCAAAGCGCUCGAUAAACAUGAGGAUCACCCAUGUGGCAGUCACAACGCAGAAGGUGACUAUAAUA | 29.9 | 19.3 | – | – | –
AACGAAUGAGGAUAUACAUGAGGAUCACCCAUGUGAAAGGGAGGUUGAAGAUUUGACAGUAGAAGGCAUAUGAC | – | – | 94.2 | 80 | –
AACUAACAUAGUUAACAACAUGAGGAUCACCCAUGUCGCAUGUAGGAUAUGGUAGAGGACACAACCCAGAAGGACAUAACAUAA | 41.9 | 22.9 | – | – | –
AAGCGCAAAGGAUAUAGCCGAUCCAACAUGAGGAUCACCCAUGUGACUUCCGACAUCAAGCUAGAAGGUUGAUGCA | – | – | 47.6 | 41 | –
AAGCUGGAGAAUACAUGAGGAUCACCCAUGUGGCUUCAUGCCUAGGAUAUUAGUGUGCAGAACUGUAAGAAGGAGGAUCUUUAA | – | – | 10.3 | 8.56 | –
AAUAAACGAGGAUAUACAGAUCAAGAUUAUCUAGUGAUCCUACAUGAGGAUCACCCAUGUAGAAGGCGAGAACA | – | – | 51.1 | 66.7 | –
AAUAGUUCUGGAGGAUAUUGUACAUGAGGAUCACCCAUGUUAUCUACUGCUAUGGUUGACCUGCGCAAGAAGGCCACGUUCCUG | – | – | 12.6 | 20.5 | –
AAUCAUAAUAAAGGAUAUACAACACAACAGGUGGUAGAAGGAUAUGGAGAUGGAACACACAUGAGGAUCACCCAUGUAAAUAGC | 13 | 9.95 | – | – | –
AAUCCAAGAAAUGAUACCAGUCCCACUCAGGACAUGAGGAUCACCCAUGUAAUACAGGGAGACCCUUGGCAGCAUCGAAUAAACA | – | – | – | – | apparent Kd (MS2 coat protein [1]; [3]): 432 nM; apparent Kd (MS2 coat protein [1]; [4]): 82.7 nM
ACAAGGCUUACAGGAUAUGUGCGUCAUACAAAACAUGAGGAUCACCCAUGUGCCCCAGCGUCUUCACAGAAGGGUACAAGCGUU | 26.6 | 12.4 | – | – | –
ACACAUGAGGAUCACCCAUGUAGAUAUGGGCUCACUAUCACUAGAAGGACUUUGCUCUCUUGGAAGUAGGAUAUAGUACGCUGG | – | – | 163 | 134 | –
ACACAUGAGGAUCACCCAUGUCGUGAGAGCUCAGUCGUGCGUUAGGAUAUCAUUCUGUUAGUGUUUGAGAAGGAACGGGUAACC | – | – | 50.1 | 43.3 | –
ACAGUAAAUGUGUAGGAUAUGAACUAAACCACAUGAGGAUCACCCAUGUAACGAUUGGAUGGCCUUCAGAAGGACAGGGUUAUUGC | 304 | 215 | – | – | –
ACAUGAGGAUCACCCAUGUACCAAGAACAUUGAUGCCUCCGAGAGGAUAUUUGCGGUAUAACACUAAAGAAGGCUCUACAAGUA | – | – | 7.95 | 7.31 | –
UUGUUGUAUGUAGGAUAUGCGUAUUAUUAUUAUGCAGAAGGACAUGAGGAUCACCCAUGUAUAUUAUUAUUAUAUGUUAUAUAU | – | – | – | – | apparent Kd (MS2 coat protein [2]; [7]): 26.2 nM; apparent Kd (MS2 coat protein [2]; [8]): 36.3 nM
UUUACGAAAGUCGAACGAUGUAGCAGAAGGACAUGAGGAUCACCCAUGUCAGCUGUAACAGCCAUGUAGGAUAUGCUACAUAAA | – | – | – | – | apparent Kd (MS2 coat protein [2]; [7]): 5.78 nM; apparent Kd (MS2 coat protein [2]; [8]): 5.92 nM
UUUACGAAAGUCGAACGAUGUAGCAGAAGGACAUGAGGAUCACCCAUGUCAGCUGUAACAGCCAUGUAGGAUAUGCUACAUUUU | – | – | – | – | apparent Kd (MS2 coat protein [2]; [7]): 5.37 nM; apparent Kd (MS2 coat protein [2]; [8]): 6.12 nM
UUUACUUUGUAGAAGGGUGACAUGAGGAUCACCCAUGUGCGUCGCCUGAAAGACCAGGGUACGCCACAGGAUAUACAAAGUAAG | – | – | – | – | apparent Kd (MS2 coat protein [2]; [5]): 56.5 nM; apparent Kd (MS2 coat protein [2]; [6]): 40.4 nM
UUUAUAAAUUAGAAGGCGUGAUAAAAUACAAUAAACAUGAGGAUCACCCAUGUGUACCCAUGUUAUGAGGAUAUAGUCAUAUAU | – | – | – | – | apparent Kd (MS2 coat protein [2]; [5]): 462 nM; apparent Kd (MS2 coat protein [2]; [6]): 377 nM
UUUAUGUCAGGAUAUACAUGAGGAUCACCCAUGUAUAUCUUAAAAUAUACAUGGGAAUGUAGAAGGGACCUCCU | – | – | – | – | apparent Kd (MS2 coat protein [2]; [7]): 51 nM; apparent Kd (MS2 coat protein [2]; [8]): 41 nM
UUUAUGUCAGGAUAUGAGGAGUAGAACAAUAGUACUACUCCUCAGAAGGGACAUGAGGAUCACCCAUGUUCCUC | – | – | – | – | apparent Kd (MS2 coat protein [2]; [7]): 20.7 nM; apparent Kd (MS2 coat protein [2]; [8]): 91.9 nM
UUUAUUUCGGCAGGAUAUACAUGUAUAUAUAUUUCUUCAUAUCUUAUUACAUGAGGAUCACCCAUGUAGAAGGGCCUUCUUCUC | – | – | – | – | apparent Kd (MS2 coat protein [2]; [7]): 65.6 nM; apparent Kd (MS2 coat protein [2]; [8]): 80.5 nM

Source: the EternaBench riboswitch data
